Assay [1] is described as follows: Growth inhibition of pro-apoptotic stimuli-sensitive human Hs683 cells after 72 hrs by MTT assay. In kind it is functional. The following applies: Hs 683, 72 h. The essentials:
(§1)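 Cells seeded at 10,000 to 40,000 cells/mL depending on cell type and allowed to attach for 24 h. They were then cultured 72 h with or without compound (untreated control). Living cells were measured by MTT reduction to formazan, read at 570 nm against a 630 nm reference. GI50 was derived from the growth levels.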

In another assay the test system is MCF7. The assay is described as follows: Growth inhibition of human MCF7 cells after 72 hrs by MTT assay. In kind it is functional. As to conditions: MCF7, 72 h. For orientation: Tetrazolium dyes change colour on reduction, which living cells bring about.
In a further assay the test system is B16-F10. The assay is described as follows: Growth inhibition of pro-apoptotic stimuli-sensitive mouse B16F10 cells after 72 hrs by MTT assay. The assay is classed as functional. As to conditions: B16-F10, 72 h. The essentials:
as §1

Assay [2] in a line: Growth inhibition of pro-apoptotic stimuli-resistant human U373 cells after 72 hrs by MTT assay. The assay is classed as functional, U-373MG ATCC. The following applies: U373 MG. The essentials: as §1
In the next assay the test system is T98G. The assay is described as follows: Growth inhibition of pro-apoptotic stimuli-resistant human T98G cells after 72 hrs by MTT assay. The assay is classed as functional. The essentials:
as §1

The test system of a further assay is A549. The assay is described as follows: Growth inhibition of pro-apoptotic stimuli-resistant human A549 cells after 72 hrs by MTT assay. In kind it is functional. The following applies: A549, 72 h. Summed up:
as §1

A further assay deals with SK-MEL-28. The assay can be described thus: Growth inhibition of pro-apoptotic stimuli-resistant human SK-MEL-28 cells after 72 hrs by MTT assay. The assay is classed as functional. The following applies: SK-MEL-28, 72 h. The essentials: as §1
A further assay deals with PC-3. The assay can be described thus: Growth inhibition of human PC3 cells after 72 hrs by MTT assay. The assay is classed as functional. The following applies: PC-3, 72 h.

The term GI50 denotes the concentration at which growth is held to half of that of the control.

Some results are limits rather than exact numbers.

Turning to `CC(=O)O[C@H]1[C@H]2c3cc4c(cc3C(=O)N3CCC(=C[C@@H]1OC(C)=O)[C@H]23)OCO4`, the GI50 in assay [1] was 49 µM; with MCF7 it was > 100 µM; in the assay on B16-F10, 75 µM; in assay [2] it was 39 µM; in the assay with T98G, 32 µM; with A549 it was 36 µM. The figures for the GI50 with SK-MEL-28 and in the assay on PC-3 were 99 µM and > 100 µM, respectively.

As to `CC(=O)Oc1cc2c3c(c1)c1cc4c(cc1c(=O)n3CC2)OCO4`, the GI50 was 20 µM in assay [1]; 50 µM in the assay with MCF7; 20 µM in the assay on B16-F10; 21 µM in assay [2]; 29 µM in the assay on T98G; 23 µM with A549. In addition, the concentration for 50% growth inhibition (GI50) was > 100 µM in the assay on SK-MEL-28 and 33 µM with PC-3.

Turning to `CC(=O)O[C@@H]1[C@@H](OC(C)=O)[C@H](O)[C@@]2(O)CCN3C(=O)c4cc5c(cc4[C@H]1[C@H]32)OCO5`, the GI50 is > 100 µM in assay [1]; > 100 µM in the assay on MCF7; 86 µM with B16-F10; > 100 µM in assay [2]; > 100 µM in the assay on T98G; > 100 µM in the assay with A549. The GI50 in the assay with SK-MEL-28 and in the assay with PC-3 was > 100 µM each time.

As for `O=C1c2cc3c(cc2[C@@H]2[C@H](O)[C@@H](O)C=C4CCN1[C@H]42)OCO3`, the GI50 (in assay [1]; in the assay on MCF7; in the assay with B16-F10; in assay [2]; in the assay on T98G; in the assay on A549) was > 100 µM throughout. The GI50 with SK-MEL-28 and in the assay on PC-3 was > 100 µM throughout.

As to `O=C(O[C@H]1[C@H]2c3cc4c(cc3CN3CCC(=C[C@@H]1O)[C@H]23)OCO4)c1ccccc1`, the GI50 in assay [1] turned out to be 4 µM; in the assay with MCF7 it was 5 µM; in the assay on B16-F10, 8 µM; in assay [2], 0.6 µM; in the assay on T98G, 32 µM; in the assay on A549 it was 32 µM. Also, the GI50 in the assay with SK-MEL-28 was determined as 4 µM; in the assay on PC-3, 5 µM.

Consider `O=c1c2cc3c(cc2c2cc(O)cc4c2n1CC4)OCO3`, for which the GI50 turned out to be 40 µM in assay [1]; 9 µM in the assay on MCF7; 38 µM in the assay on B16-F10; 49 µM in assay [2]; 41 µM in the assay on T98G; 44 µM in the assay on A549. Besides, the GI50 was > 100 µM with SK-MEL-28 and 48 µM with PC-3.

In the case of `CC(=O)O[C@H]1[C@H]2c3cc4c(cc3C(=S)N3CCC(=C[C@@H]1OC(C)=O)[C@H]23)OCO4`, the GI50 in assay [1] was 52 µM; in the assay with MCF7, 35 µM; in the assay on B16-F10, 30 µM; in assay [2], 46 µM; in the assay on T98G, 57 µM; in the assay with A549, 57 µM. Further, the values for the GI50 in the assay with SK-MEL-28 and with PC-3 were 47 µM and > 100 µM, respectively.

For the compound `O=C1c2cc3c(cc2[C@@H]2[C@H](O)[C@@H](O)[C@H](O)[C@@]4(O)CCN1[C@@H]24)OCO3`, the GI50 in assay [1] was > 100 µM; in the assay with MCF7, 96 µM; with B16-F10, > 100 µM; in assay [2], > 100 µM; with T98G, > 100 µM; in the assay with A549 it was > 100 µM. Moreover, the GI50 in the assay with SK-MEL-28 and in the assay on PC-3 was > 100 µM throughout.

Regarding `O[C@@H]1[C@@H](O)[C@H](O)[C@@]2(O)CCN3Cc4cc5c(cc4[C@H]1[C@H]32)OCO5`, the GI50 in assay [1] is > 100 µM; in the assay on MCF7, > 100 µM; in the assay on B16-F10, 83 µM; in assay [2], > 100 µM; in the assay on T98G, > 100 µM; in the assay with A549, > 100 µM. Moreover, the GI50 in the assay on SK-MEL-28 and in the assay on PC-3 was > 100 µM throughout.

As to `CC(=O)O[C@@H]1[C@@H](OC(C)=O)[C@H](OC(C)=O)[C@@]2(O)CCN3C(=O)c4cc5c(cc4[C@H]1[C@H]32)OCO5`, the GI50 (in assay [1]; in the assay with MCF7; with B16-F10; in assay [2]; in the assay on T98G; with A549) was > 100 µM each time. Also, the GI50 in the assay with SK-MEL-28 and with PC-3 was > 100 µM each time.

As for `CC(=O)O[C@@H]1[C@@H](OC(C)=O)[C@H](OC(C)=O)C2=CCN3C(=O)c4cc5c(cc4[C@H]1[C@@H]23)OCO5`, the 50% growth inhibitory concentration (GI50) was > 100 µM in assay [1]; > 100 µM in the assay with MCF7; 83 µM in the assay with B16-F10; > 100 µM in assay [2]; > 100 µM in the assay with T98G; > 100 µM with A549. The GI50 with SK-MEL-28 and in the assay on PC-3 was > 100 µM in each case.

For `O=C1c2cc3c(cc2[C@@H]2[C@H](O)[C@@H](O)[C@H](O)C4=CCN1[C@H]42)OCO3`, the GI50 (in assay [1]; in the assay on MCF7; with B16-F10; in assay [2]; with T98G; with A549) was > 100 µM in each case. Besides, the GI50 in the assay with SK-MEL-28 and with PC-3 was > 100 µM each time.

Take `CC(C)(C)C(=O)O[C@H]1C=C2CCN3Cc4cc5c(cc4[C@H]([C@@H]1O)[C@@H]23)OCO5`: the GI50 was 15 µM in assay [1]; 36 µM in the assay with MCF7; 5 µM in the assay with B16-F10; 9 µM in assay [2]; 12 µM in the assay with T98G; 7 µM with A549. For the same compound, the values for the GI50 with SK-MEL-28 and in the assay with PC-3 were 10 µM and 12 µM, respectively.

On to `CC(C)[Si](O[C@H]1C=C2CCN3Cc4cc5c(cc4[C@H]([C@@H]1O)[C@@H]23)OCO5)(C(C)C)C(C)C`, for which the GI50 in assay [1] was 22 µM; in the assay on MCF7, 24 µM; in the assay with B16-F10 it was 22 µM; in assay [2], 13 µM; in the assay with T98G it was 11 µM; in the assay with A549 it was 15 µM. In addition, the GI50 is 26 µM with SK-MEL-28 and 18 µM with PC-3.

With `O=C(O[C@H]1[C@H]2c3cc4c(cc3CN3CCC(=C[C@@H]1OC(=O)c1ccccc1)[C@H]23)OCO4)c1ccccc1`, the GI50 in assay [1] worked out at 10 µM; with MCF7, 20 µM; with B16-F10, 24 µM; in assay [2], 1 µM; in the assay on T98G, 54 µM; in the assay with A549 it was 54 µM. The GI50 in the assay with SK-MEL-28 is 29 µM; with PC-3 it was 11 µM.

On to `O=C(O[C@H]1C=C2CCN3Cc4cc5c(cc4[C@H]([C@@H]1O)[C@@H]23)OCO5)c1ccccc1`, for which the GI50 came to 6 µM in assay [1]; 23 µM in the assay with MCF7; 21 µM in the assay with B16-F10; 1 µM in assay [2]; 70 µM in the assay on T98G; 70 µM in the assay on A549. Also, the GI50 was 60 µM in the assay with SK-MEL-28 and 34 µM in the assay with PC-3.

As for `CCCCCCCCCCCCCCCC(=O)O[C@H]1[C@H]2c3cc4c(cc3CN3CCC(=C[C@@H]1O[Si](C(C)C)(C(C)C)C(C)C)[C@H]23)OCO4`, the GI50 stood at 21 µM in assay [1]; 25 µM in the assay on MCF7; 38 µM in the assay with B16-F10; 13 µM in assay [2]; 3 µM in the assay on T98G; 9 µM in the assay with A549. The GI50 is 38 µM in the assay on SK-MEL-28 and 20 µM in the assay with PC-3.

`CC(=O)O[C@H]1[C@H]2c3cc4c(cc3CN3CCC(=C[C@@H]1O[Si](C(C)C)(C(C)C)C(C)C)[C@H]23)OCO4`: the GI50 in assay [1] came to 36 µM; in the assay on MCF7 it was 27 µM; in the assay with B16-F10, 30 µM; in assay [2], 15 µM; in the assay on T98G, 6 µM; in the assay with A549 it was 18 µM. The 50% growth inhibitory concentration (GI50) with SK-MEL-28 was 34 µM; in the assay with PC-3 it was 26 µM.

For the compound `O[C@H]1C=C2CCN3Cc4cc5c(cc4[C@H]([C@@H]1OCc1ccccc1)[C@@H]23)OCO5`, the GI50 turned out to be 80 µM in assay [1]; 74 µM in the assay with MCF7; 57 µM with B16-F10; 50 µM in assay [2]; 34 µM with T98G; 67 µM with A549. Besides, the GI50 with SK-MEL-28 is > 100 µM; with PC-3 it was 97 µM.

As to `O=c1c2cc3c(cc2c2cccc4ccn1c42)OCO3`, the GI50 in assay [1] amounted to 19 µM; in the assay with MCF7, 27 µM; in the assay on B16-F10 it was 34 µM; in assay [2], 27 µM; in the assay on T98G, 96 µM; in the assay with A549, 96 µM. For the same compound, the GI50 in the assay with SK-MEL-28 and in the assay with PC-3 was > 100 µM throughout.

As for `CC(=O)O[C@H]1[C@H]2c3cc4c(cc3CN3CCC(=C[C@@H]1O)[C@H]23)OCO4`, the GI50 was determined as 11 µM in assay [1]; 4 µM with MCF7; 43 µM with B16-F10; 4 µM in assay [2]; 2 µM with T98G; 3 µM in the assay with A549. The GI50 in the assay on SK-MEL-28 and with PC-3 was 3 µM each time.

In the case of `O=c1c2cc3c(cc2c2cccc4c2n1CC4)OCO3`, the GI50 in assay [1] was determined as 14 µM; with MCF7, 16 µM; in the assay on B16-F10 it was 8 µM; in assay [2], 4 µM; with T98G it was 24 µM; in the assay on A549, 24 µM. Moreover, the GI50 with SK-MEL-28 was 33 µM; in the assay with PC-3, 38 µM.

Consider `O=C1C=C2CCN3Cc4cc5c(cc4[C@H]([C@@H]1O)[C@@H]23)OCO5`, for which the 50% growth inhibitory concentration (GI50) in assay [1] is 3 µM; in the assay with MCF7 it was 35 µM; with B16-F10, 16 µM; in assay [2] it was 45 µM; in the assay with T98G, 38 µM; with A549 it was 4 µM. In addition, the GI50 in the assay with SK-MEL-28 was > 100 µM; in the assay on PC-3, 92 µM.

The record behind these values is ChEMBL document CHEMBL1921724, “In search of a cytostatic agent derived from the alkaloid lycorine: synthesis and growth inhibitory properties of lycorine derivatives” (Bioorg Med Chem, 2011).
